Measurements from ChEMBL document CHEMBL3585348, “Armochaetoglobins A-J: Cytochalasan Alkaloids from Chaetomium globosum TW1-1, a Fungus Derived from the Terrestrial Arthropod Armadillidium vulgare” (J Nat Prod, 2015).
pIC50: −log10 of the molar value.

Assays:
[1] = system: HL-60; assay: Cytotoxicity against human HL60 cells assessed as cell viability after 48 hrs by MTS assay; format: functional, cell-based; settings: HL-60, 48 h
Method in brief: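 HL-60 suspension cells grown in DMEM or RPMI1640 with 10% FBS at 37 °C in 5% CO2, seeded at 1 × 10^5 cells/mL just before dosing. Exposure was 48 h, in triplicate, at 0.0625–40 μM (five concentrations), with cisplatin and paclitaxel controls. MTS (5 mg/mL) was added for 4 h at 37 °C, followed by 10% SDS lysis and OD at 595 nm.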

[2] = system: SMMC-7721; assay: Cytotoxicity against human SMMC7721 cells assessed as cell viability after 48 hrs by MTS assay; format: functional, cell-based; settings: SMMC-7721, 48 h
Method in brief: (§1)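 Adherent cells grown in DMEM or RPMI1640 with 10% FBS at 37 °C in 5% CO2, seeded in 96-well plates, and left to adhere 12 h. Compounds were added at 0.0625, 0.32, 1.6, 8 and 40 μM for 48 h, in triplicate, with cisplatin and paclitaxel as positive controls. MTS (5 mg/mL) was added for 4 h at 37 °C, cells lysed in 10% SDS, and OD read at 595 nm.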

[3] = system: A549; assay: Cytotoxicity against human A549 cells assessed as cell viability after 48 hrs by MTS assay; format: functional, cell-based; settings: A549, 48 h; method in brief: as §1
[4] = system: MCF7; assay: Cytotoxicity against human MCF7 cells assessed as cell viability after 48 hrs by MTS assay; format: functional, cell-based; settings: MCF7, 48 h; method in brief: as §1
[5] = system: SW480; assay: Cytotoxicity against human SW480 cells assessed as cell viability after 48 hrs by MTS assay; format: functional, cell-based; settings: SW480, 48 h; method in brief: as §1
[6] = Cytotoxicity against human BEAS2B cells assessed as cell viability after 48 hrs by MTS assay; format: cell-based; settings: BEAS-2B
Method in brief: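 Noncancerous human bronchial epithelial BEAS-2B cells grown in DMEM or RPMI1640 with 10% FBS at 37 °C in 5% CO2, seeded in 96-well plates and allowed 12 h to adhere before compound addition. Viability was read after adding MTS (5 mg/mL) for 4 h at 37 °C, lysing in 10% SDS, and measuring formazan OD at 595 nm.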

| SMILES | pIC50 [1] | pIC50 [2] | pIC50 [3] | pIC50 [4] | pIC50 [5] | pIC50 [6] |
| --- | --- | --- | --- | --- | --- | --- |
| C/C(C=O)=C\C(C)C/C=C/[C@H]1[C@@H]2O[C@]2(C)[C@@H](C)[C@H]2[C@H](Cc3c[nH]c4ccccc34)NC(=O)[C@]21C(=O)CCCO (stereo not given in full) | 4.93 | 4.97 | 4.79 | < 4.40 | < 4.40 | 4.81 |
| CC(=O)O[C@H]1C(=O)[C@@]2(C)[C@H]([C@H](OC(=O)c3ccccc3)[C@]3(O)C[C@H](OC(=O)[C@H](O)[C@@H](NC(=O)c4ccccc4)c4ccccc4)C(C)=C1C3(C)C)[C@]1(OC(C)=O)CO[C@@H]1C[C@@H]2O [PACLITAXEL] | > 8.10 | > 8.10 | > 8.10 | > 8.10 | > 8.10 | 6.24 |
| C/C(C=O)=C\C(C)C/C=C/[C@H]1[C@@H]2O[C@]2(C)[C@@H](C)[C@H]2[C@H](Cc3c[nH]c4ccccc34)NC(=O)[C@]21C(=O)CCC(=O)O (stereo not given in full) | < 4.40 | 4.60 | < 4.40 | < 4.40 | < 4.40 | < 4.40 |
| C/C(=C\C(C)C/C=C/[C@H]1[C@@H]2O[C@]2(C)[C@@H](C)[C@H]2[C@H](Cc3c[nH]c4ccccc34)NC(=O)[C@]21C(=O)CCCO)CO (stereo not given in full) | 4.78 | 4.71 | 4.51 | < 4.40 | < 4.40 | 4.64 |
| CC1=C[C@@H]2/C=C/C[C@H](C)/C=C(\C)C(=O)[C@@H](O)CCC(=O)[C@]23C(=O)N[C@@H](Cc2c[nH]c4ccccc24)[C@@H]3[C@@H]1C | 4.90 | 4.86 | 4.85 | 4.83 | 4.69 | 4.80 |
| C/C1=C\[C@@H](C)C/C=C/[C@H]2C=C(CO)[C@@H](C)[C@H]3[C@H](Cc4c[nH]c5ccccc45)NC(=O)[C@]32C(=O)/C=C/C(=O)[C@@H]1O | 5.48 | 5.01 | 5.10 | 5.39 | 5.41 | 5.48 |
| CC1=C[C@@H]2/C=C/C[C@H](C)/C=C(\C)[C@@H](O)[C@@H](O)CCC(=O)[C@]23C(=O)N[C@@H](Cc2c[nH]c4ccccc24)[C@@H]3[C@@H]1C | < 4.40 | < 4.40 | < 4.40 | < 4.40 | < 4.40 | < 4.40 |
| C/C1=C\[C@@H](C)C/C=C/[C@H]2[C@H](O)[C@@]3(C)O[C@@]4(Cc5c[nH]c6ccccc56)NC(=O)[C@]2(C(=O)CCC(=O)C1=O)[C@H]4[C@@H]3C | 4.74 | 4.76 | 4.75 | 4.72 | 4.45 | 4.78 |
| COC(=O)CCC(=O)[C@@]12C(=O)N[C@@H](Cc3c[nH]c4ccccc34)[C@@H]1[C@H](C)[C@@]1(C)O[C@H]1[C@@H]2/C=C/CC(C)/C=C(\C)C=O (stereo not given in full) | 4.85 | 4.96 | 4.70 | 4.64 | 4.42 | 5.25 |
| C/C1=C\[C@@H](C)C/C=C/[C@H]2C=C(CO)[C@@H](C)[C@H]3[C@H](Cc4c[nH]c5ccccc45)NC(=O)[C@]32C(=O)CCC(=O)C1 | < 4.40 | < 4.40 | < 4.40 | < 4.40 | < 4.40 | < 4.40 |
